# Experimental data: ChEMBL document CHEMBL5512642, “Novel triterpenoid pyrones, phthalimides and phthalates are selectively cytotoxic in CCRF-CEM cancer cells - Synthesis, potency, and mitochondrial mechanism of action” (Eur J Med Chem, 2024)
# The source made the active and inactive calls. No cut-off for these calls is given here.
# Tests used:
# [1] = Stability in human plasma assessed as compound remaining measured 30 mins by RF-MS analysis; format: ADME, cell-free; settings: read-out: Stability
# How it was run: (§1)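 Compounds incubated in human plasma in vitro for up to 2 h. Percent remaining sampled at 15, 30, 60 and 120 min. Run in triplicate.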
# CCRF-CEM [2] = test: Induction of mitochondrial membrane potential loss in human CCRF-CEM cells assessed as cells with depolarized mitochondria (P2 gate) by measuring green fluorescence intensity at 1 time IC50 incubated for 24 hrs by JC-1 staining based flow cytometry (reference value: 2.1%)
# CCRF-CEM [3] = test: Induction of apoptosis in human CCRF-CEM cells assessed as early apoptotic cells at 1 time IC50 incubated for 24 hrs by Annexin V and propidium iodide staining based flow cytometry analysis (reference value: 1.4%); format: functional
# CCRF-CEM [4] = test: Induction of apoptosis in human CCRF-CEM cells assessed as early apoptotic cells at 5 time IC50 incubated for 24 hrs by Annexin V and propidium iodide staining based flow cytometry analysis (reference value: 1.4%); format: functional
# A549 = test: Cytotoxicity against human A549 cells assessed as reduction in cell viability incubated for 72 hrs by MTS assay; format: functional, cell-based; settings: A549, 72 h
# [5] = Cytotoxicity against human BJ cells assessed as reduction in cell viability incubated for 72 hrs by MTS assay; format: toxicity, cell-based
# CCRF-CEM [6] = test: Induction of apoptosis in human CCRF-CEM cells assessed as late apoptotic cells at 1 time IC50 incubated for 24 hrs by Annexin V and propidium iodide staining based flow cytometry analysis (reference value: 0.5%); format: functional
# [7] = Metabolic stability in human liver microsomes assessed as compound remaining at measured at 30 mins in presence of NADPH by RF-MS analysis; format: ADME, Microsome; settings: read-out: Stability
# How it was run: (§2)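 Human liver microsomes with NADPH cofactor to assess phase I oxidation. Compound remaining sampled at 15, 30 and 60 min; intrinsic clearance derived and categorized. Run in triplicate.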
# CCRF-CEM [8] = test: Induction of apoptosis in human CCRF-CEM cells assessed as reduction in Bcl-XL expression at 5 time of IC50 incubated for 24 hrs by Western blot analysis; format: functional, cell-based
# How it was run: (§3)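 Lysate 20 µg protein per lane on SDS-PAGE, transferred to nitrocellulose, blocked in 5% BSA/TBS-Tween. Probed overnight at 4 °C with anti-caspase-3, Bcl-2, Bcl-XL, β-actin, then HRP secondary 1 h. ECL chemiluminescence detection.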
# [9] = Efflux ratio of apparent permeability across basolateral to apical side over apical to basolateral side in MDCK-MDR1 cells; format: ADME, cell-based, Canis lupus familiaris; settings: dog
# How it was run: (§4)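 Caco-2 and MDCK-MDR1 monolayers; transport measured in both directions, apical→basolateral and basolateral→apical. Efflux ratio taken from the two directions; ER > 2 counted as active efflux. Compound recovery reported. Cell-based permeability runs done in duplicate.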
# [10] = Metabolic stability in human liver microsomes assessed as compound remaining at measured at 60 mins in presence of NADPH by RF-MS analysis; format: ADME, Microsome; settings: read-out: Stability; how it was run: as §2
# CCRF-CEM [11] = test: Induction of apoptosis in human CCRF-CEM cells assessed as necrotic cells at 5 time IC50 incubated for 24 hrs by Annexin V and propidium iodide staining based flow cytometry analysis (reference value: 0.; format: functional
# [12] = Apparent permeability of the compound in MDCK-MDR1 cells at 10 uM incubated for 1 hr by RF-MS analysis; format: ADME, cell-based, Canis lupus familiaris; settings: dog; how it was run: as §4
# CEM-DNR = test: Cytotoxicity against human CEM-DNR cells assessed as reduction in cell viability incubated for 72 hrs by MTS assay; format: functional, cell-based
# CCRF-CEM [13] = test: Induction of apoptosis in human CCRF-CEM cells assessed as late apoptotic cells at 5 time IC50 incubated for 24 hrs by Annexin V and propidium iodide staining based flow cytometry analysis (reference value: 0.5%); format: functional
# [14] = Stability in human plasma assessed as compound remaining measured 60 mins by RF-MS analysis; format: ADME, cell-free; settings: read-out: Stability; how it was run: as §1
# HCT-116 = test: Cytotoxicity against human HCT-116 cells assessed as reduction in cell viability incubated for 72 hrs by MTS assay; format: functional, cell-based; settings: HCT-116, 72 h
# CCRF-CEM [15] = test: Induction of apoptosis in human CCRF-CEM cells assessed as reduction in Bcl-2 expression at 5 time of IC50 incubated for 24 hrs by Western blot analysis; format: functional, cell-based; how it was run: as §3
# [16] = Cytotoxicity against human K562-Tax cells assessed as reduction in cell viability incubated for 72 hrs by MTS assay; format: functional, cell-based
# CCRF-CEM [17] = test: Cytotoxicity against human CCRF-CEM cells assessed as reduction in cell viability incubated for 72 hrs by MTS assay; format: functional, cell-based
# CCRF-CEM [18] = test: Induction of apoptosis in human CCRF-CEM cells assessed as reduction in caspase-3 expression at 5 time of IC50 incubated for 24 hrs by Western blot analysis; format: functional, cell-based; how it was run: as §3
# [19] = Efflux ratio of apparent permeability across basolateral to apical side over apical to basolateral side in human Caco-2 cells; format: ADME, cell-based; how it was run: as §4
# [20] = Apparent permeability of the compound across apical to basolateral side in human Caco-2 cells assessed as compound recovery; format: ADME, cell-based; settings: read-out: Activity; how it was run: as §4
# [21] = Cytotoxicity against human MRC5 cells assessed as reduction in cell viability incubated for 72 hrs by MTS assay; format: toxicity, cell-based
# [22] = Stability in human plasma assessed as compound remaining measured 120 mins by RF-MS analysis; format: ADME, cell-free; settings: read-out: Stability; how it was run: as §1
# [23] = Apparent permeability of the compound in human Caco-2 cells; format: ADME, cell-based; how it was run: as §4
# [24] = Apparent permeability of the compound across apical to basolateral side in MDCK-MDR1 cells assessed as compound recovery at 10 uM incubated for 1 hr by RF-MS analysis; format: ADME, cell-based, Canis lupus familiaris; settings: dog, read-out: Activity; how it was run: as §4
# CCRF-CEM [25] = test: Induction of apoptosis in human CCRF-CEM cells assessed as viable cells at 5 time IC50 incubated for 24 hrs by Annexin V and propidium iodide staining based flow cytometry analysis (reference value: 98%); format: functional
# U2OS = test: Cytotoxicity against human U2OS cells assessed as reduction in cell viability incubated for 72 hrs by MTS assay; format: functional, cell-based
# [26] = Plasma protein binding in human assessed as fraction bound at 10 uM by rapid equilibrium dialysis based RF-MS analysis; format: ADME, cell-free; settings: read-out: PPB (converted)
# How it was run: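 Human plasma protein binding measured by equilibrium dialysis and reported as percent fraction bound. Run in triplicate.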
# HCT 116 TP53(-/-) = test: Cytotoxicity against human HCT116-p53-null cells assessed as reduction in cell viability incubated for 72 hrs by MTS assay; format: functional, cell-based
# CCRF-CEM [27] = test: Induction of apoptosis in human CCRF-CEM cells assessed as necrotic cells at 1 time IC50 incubated for 24 hrs by Annexin V and propidium iodide staining based flow cytometry analysis (reference value: 0.1%); format: functional
# K562 = test: Cytotoxicity against human K562 cells assessed as reduction in cell viability incubated for 72 hrs by MTS assay; format: functional, cell-based; settings: K562, 72 h
# CCRF-CEM [28] = test: Induction of mitochondrial membrane potential loss in human CCRF-CEM cells assessed as cells with depolarized mitochondria (P2 gate) by measuring green fluorescence intensity at 5 time IC50 incubated for 24 hrs by JC-1 staining based flow cytometry (reference value: 2.1%)
# [29] = Metabolic stability in human liver microsomes assessed as compound remaining at measured at 15 mins in presence of NADPH by RF-MS analysis; format: ADME, Microsome; settings: read-out: Stability; how it was run: as §2
# [30] = Stability in human plasma assessed as compound remaining measured 15 mins by RF-MS analysis; format: ADME, cell-free; settings: read-out: Stability; how it was run: as §1
# CCRF-CEM [31] = test: Induction of apoptosis in human CCRF-CEM cells assessed as viable cells at 1 time IC50 incubated for 24 hrs by Annexin V and propidium iodide staining based flow cytometry analysis (reference value: 98%); format: functional
# CCRF-CEM [32] = test: Antiproliferative activity against human CCRF-CEM cells assessed as inhibition of RNA synthesis at 5 time of IC50 by BrdU incorporation assay; format: functional, cell-based; settings: in the assay text read “BrU incorporation assay” for “BrdU incorporation assay”
# How it was run: (§5)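 Mitotic fraction scored with the pH3 Ser10 marker and DNA synthesis with BrdU incorporation. For transcription, cells received a short BrU pulse after the 24 h pre-incubation. Read by flow cytometry against untreated cells.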
# CCRF-CEM [33] = test: Antimitotic activity against human CCRF-CEM cells assessed as decrease in cell division at 5 times of IC50; format: functional, cell-based; how it was run: as §5
SMILES,remaining at 0.5 h [1] [%],Activity (CCRF-CEM [2]) [%],Activity (CCRF-CEM [3]) [%],Activity (CCRF-CEM [4]) [%],IC50 (A549) [µM],IC50 at 72 h [5] [µM],Activity (CCRF-CEM [6]) [%],remaining at 0.5 h [7] [%],Activity (CCRF-CEM [8]),efflux ratio [9],remaining at 1 h [10] [%],Activity (CCRF-CEM [11]) [%],"Papp at 1 h, 10 µM [12] [×10⁻⁶ cm/s]",IC50 (CEM-DNR) [µM],Activity (CCRF-CEM [13]) [%],remaining at 1 h [14] [%],IC50 (HCT-116) [µM],Activity (CCRF-CEM [15]),IC50 [16] [µM],IC50 (CCRF-CEM [17]) [µM],also measured
C[C@H]1[C@H](C)CC[C@]2(C(=O)O)CC[C@]3(C)C(=CC[C@@H]4[C@@]5(C)CC6=C(C7C(=O)N(c8ccccc8)C(=O)C7C=C6C(F)(F)F)C(C)(C)[C@@H]5CC[C@]43C)[C@H]12 (stereo partly specified),99.6,0.6,3.6,10.9,18,10,2.8,64,Active,8.17,45,0,0.33,> 50,6.9,102,13,Active,23,4.3,"Activity (CCRF-CEM [18]): Active; efflux ratio [19]: 41.8; recovery [20]: 69.2%; IC50 at 72 h [21]: > 50 µM; remaining at 2 h [22]: 94.2%; Papp [23]: 0.12 ×10⁻⁶ cm/s; recovery at 1 h, 10 µM [24]: 60.5%; Activity (CCRF-CEM [25]): 82.2%; IC50 (U2OS): 19 µM; fraction unbound at 10 µM [26]: 0.292; IC50 (HCT 116 TP53(-/-)): 12 µM; Activity (CCRF-CEM [27]): 0%; IC50 (K562): 21 µM; Activity (CCRF-CEM [28]): 11.8%; remaining at 0.25 h [29]: 82%; remaining at 0.25 h [30]: 102%; Activity (CCRF-CEM [31]): 93.6%"
C=C(C)[C@@H]1CC[C@]2(C(=O)O)CC[C@]3(C)[C@H](CC[C@@H]4[C@@]5(C)Cc6c(C(F)(F)F)cc(=O)oc6C(C)(C)[C@@H]5CC[C@]43C)[C@@H]12,99.2,4.4,5.3,17.3,16,> 50,3.7,86,Active,26,70,0,0.14,7.8,31.5,102,13,Active,10,4,"Activity (CCRF-CEM [32]): Active; Activity (CCRF-CEM [33]): Active; Activity (CCRF-CEM [18]): Active; efflux ratio [19]: 28.4; recovery [20]: 104%; IC50 at 72 h [21]: 28 µM; remaining at 2 h [22]: 93.6%; Papp [23]: 0.04 ×10⁻⁶ cm/s; recovery at 1 h, 10 µM [24]: 70.7%; Activity (CCRF-CEM [25]): 51.2%; IC50 (U2OS): 18 µM; fraction unbound at 10 µM [26]: 0.135; IC50 (HCT 116 TP53(-/-)): 15 µM; Activity (CCRF-CEM [27]): 0.1%; IC50 (K562): 22 µM; Activity (CCRF-CEM [28]): 30.2%; remaining at 0.25 h [29]: 100%; remaining at 0.25 h [30]: 99.9%; Activity (CCRF-CEM [31]): 90.9%"
